Data taken from publication PMC10395482 (Heliyon, 2023).

Legend:
[1] = test system: chick embryo chorioallantoic membrane; test: Chick chorioallantoic membrane; type: in vivo; details: VEGF 0.5 μg, 48 h; n = 5
In short: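 Fertilized eggs were held at 37 °C and 60% humidity for 5 days and turned 180° every 24 h. On day 6 the shell was opened along the air chamber and sterile rubber rings were placed at the aorta. Test compound in saline (0, 10, 50, 250 μM; 50 μL) was added inside the ring, and eggs were sealed for 48 h. Vascular density was calculated as vessel area/view area from stereomicroscope images.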

MHCC97L xenograft = test: MHCC97L subcutaneous xenograft; type: in vivo, BALB/c nude mice; details: 14 days
In short: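 Five-week-old male BALB/c nude mice received MHCC97L cells subcutaneously in the axilla (1 × 10^7 cells in 0.1 mL saline). At 50 mm3 they were randomized to groups and given the test compound in saline by tail vein (10, 20, 30 mg/kg; 0.1 mL/20 g). Tumor volume, calculated as (short diameter)2 × long diameter/2, and body weight were recorded every 2 days. Mice were sacrificed after 14 days; one-way ANOVA with Dunnett's test was used.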

| Compound | angiogenesis in CAM, VEGF alone [1] | Tumor Inhibition Rate (MHCC97L xenograft; PTK787 50 mg/kg, n = 5) [%] | Tumor Weight (MHCC97L xenograft; PTK787 50 mg/kg, mean ± SD, n = 5, *** p < 0.001 vs saline) | tumor growth, volume and weight (in words) (MHCC97L xenograft; SAIF 10, 20, 30 mg/kg or PTK787 50 mg/kg, vs control) |
| --- | --- | --- | --- | --- |
| VEGF | significantly increased neoangiogenesis | – | – | – |
| Clc1ccc(Nc2nnc(Cc3ccncc3)c3ccccc23)cc1 [PTK787] | – | 88.78 | 0.146 ± 0.049 *** g | decreased MHCC97L transplanted tumor growth and significantly reduced mean tumor volume |
